pIC50: −log10 of the molar value. Converted amounts (≈) assume the structure as drawn. The source made the active and inactive calls. The calls are words filed in the database; no cut-off is given here. *1 amine or outer side, *2 acyl side, *3 side chain or, on linkers, in order; H or OH if unused. Where a SMILES comes first, the peptide text is derived from it. [ ]: non-standard residue; d: D form. The star is where a group is joined. X1 = C/C(=N\OCC(=O)[*:2])c1ccc(N[*:1])cc1; Benzoyl(5-Br-2-OH) = O=C(c1cc(Br)ccc1O)*; Palmitoyl = CCCCCCCCCCCCCCCC(=O)*; Decanoyl = CCCCCCCCCC(=O)*
Experiments:
[1] = test system: Mycobacterium tuberculosis; assay: […] antimycobacterial activity against Mycobacterium tuberculosis H37Rv ATCC 27294 infected in human MONO-MAC-6 cells assessed as reduction in colony forming unit at 250 uM for 6 days by colony counting based analysis; format: functional, organism-based; conditions: time 6.0 day
Procedure, shortened: (§1)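 MonoMac6 monolayers infected with H37Rv, then treated with compound at 125 or 250 µM for 3 days. Treatment repeated with fresh compound solution for another 3 days. Intracellular bacteria quantified as CFU against untreated infected cells.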

[2] = test system: Mycobacterium tuberculosis; assay: Antimycobacterial activity against Mycobacterium tuberculosis H37Rv ATCC 27294 assessed as reduction in colony forming unit after 28 days by serial dilution method; format: functional, organism-based; conditions: time 28.0 day
Procedure, shortened: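 After the 4-week MIC incubation in Sula semisynthetic medium (pH 6.5), growth inhibition confirmed by plating on Löwenstein-Jensen solid medium and counting colony forming units.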

[3] = test system: Mycobacterium tuberculosis; assay: […] antimycobacterial activity against Mycobacterium tuberculosis H37Rv ATCC 27294 infected in human MONO-MAC-6 cells assessed as reduction in colony forming unit at 125 uM for 6 days by colony counting based analysis; format: functional, organism-based; conditions: time 6.0 day; procedure, shortened: as §1
[4] = Stability of the compound in Sula's semisynthetic medium containing 10% DMSO assessed as free salicylanilide formation at pH 6.5 at 2 mg/ml after 4 weeks at 37 degree C by reverse phase HPLC analysis
Procedure, shortened: (§2)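 Conjugate incubated in Sula semisynthetic medium (pH 6.5) at 37 °C for 4 weeks. Decomposition to free salicylanilide and 2-hydroxyacetyl-tuftsin derivative followed by analytical RP-HPLC and mass spectrometry.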

[5] = Stability of the compound in Sula's semisynthetic medium containing 10% DMSO assessed as 2-hydroxyacetyl-tuftsin derivative formation at pH 6.5 at 2 mg/ml after 4 weeks at 37 degree C by reverse phase HPLC analysis; procedure, shortened: as §2
[6] = test system: Mycobacteroides abscessus; assay: Antimycobacterial activity against Mycobacterium abscessus ATCC 19977 assessed as reduction in colony forming unit after 7 days by serial dilution method; format: functional, organism-based; conditions: time 7.0 day
Procedure, shortened: (§3)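 MIC determined in Sula semisynthetic medium, pH 6.5, 1 week incubation. Growth inhibition confirmed by plating on Löwenstein-Jensen solid medium and counting CFU. Bacteria inoculated without drug served as growth control.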

[7] = Selectivity index, ratio of IC50 for cytostatic activity against human MONO-MAC-6 cells to MIC for antimycobacterial activity against Mycobacterium tuberculosis H37Rv ATCC 27294; format: toxicity, cell-based; conditions: read-out: Selectivity Index
Procedure, shortened: (§4)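 MTT assay on MonoMac6 or HepG2 cells after 24 h exposure, top concentration 200 µM. SI = IC50 (µM)/MIC (µM) against H37Rv from the 4-week Sula medium assay.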

[8] = Stability in rat liver lysosomal homogenate assessed as drug degradation at 50 uM and measured upto 24 hrs by HPLC-MS analysis; format: ADME, subcellular, Lysosome; conditions: tissue homogenate
Procedure, shortened: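 Conjugates incubated in rat liver lysosomal homogenate. Reaction mixtures sampled at 5 min, 1 h, 2 h, 4 h, 8 h and 24 h and analysed by HPLC-MS (chromatograms and mass spectra) to identify intact conjugate, fragments and cleavage sites.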

[9] = test system: MONO-MAC-6; assay: Cytostatic activity against human MONO-MAC-6 cells assessed as reduction in cell viability incubated for 24 hrs by MTT assay; format: functional, cell-based; conditions: MONO-MAC-6, 24 h
Procedure, shortened: (§5)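 MTT viability assay after 24 h exposure of MonoMac6 human monocytic cells or HepG2 human hepatocellular carcinoma cells. Top concentration 200 μM. IC50 taken from dose-response curves as the concentration reducing viability to 50% of maximal.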

[10] = test system: HepG2; assay: Cytostatic activity against human HepG2 cells assessed as reduction in cell viability incubated for 24 hrs by MTT assay; format: functional, cell-based; conditions: HepG2, 24 h; procedure, shortened: as §5
[11] = Selectivity index, ratio of IC50 for cytostatic activity against human HepG2 cells to MIC for antimycobacterial activity against Mycobacterium tuberculosis H37Rv ATCC 27294; format: toxicity, cell-based; conditions: read-out: Selectivity Index; procedure, shortened: as §4
[12] = test system: Mycobacterium tuberculosis; assay: Antimycobacterial activity against Mycobacterium tuberculosis H37Rv ATCC 27294 assessed as reduction in bacterial growth after 21 days by serial dilution method; format: functional; conditions: H37Rv ATCC 27294, 504 h, time 21 day
Procedure, shortened: (§6)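 Broth MIC in Sula semisynthetic medium, pH 6.5; 4-week incubation, with 21-day values […] where indicated. Drug-free inoculated bacteria served as growth control. MIC also expressed as drug content (µg/mL) = MIC (µM) × average SAL molar mass × number of SAL per conjugate / 1000.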

[13] = test system: Mycobacteroides abscessus; assay: Antimycobacterial activity against Mycobacterium abscessus ATCC 19977 assessed as reduction in bacterial growth after 7 days by serial dilution method; format: functional; conditions: ATCC 19977, 168 h, time 7 day; procedure, shortened: as §3
[14] = Selectivity index, ratio of IC50 for cytotoxicity against mouse bone marrow derived macrophages to MIC for antimycobacterial activity against Mycobacterium tuberculosis H37Rv ATCC 27294; format: toxicity; conditions: read-out: Selectivity Index
Procedure, shortened: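 Murine bone marrow-derived macrophages exposed for 48 h, top concentration 100 µM. Viability read by MTT and IC50 taken from dose-response curves. SI = IC50/MIC against H37Rv.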

[15] = Retention time of the compound by RP-HPLC analysis; format: physicochemical
Procedure, shortened: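 Analytical RP-HPLC on a C18 column (5 μm, 100 Å, 4.6 × 150 mm). Eluent A 0.1% TFA in water, eluent B 0.1% TFA in acetonitrile-water 80:20. Gradient 0% B for 5 min, to 60% B at 15 min, to 100% B at 25 min. Flow 1 mL/min, detection at 220 nm.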

[16] = test system: Mycobacterium tuberculosis; assay: Antimycobacterial activity against Mycobacterium tuberculosis H37Rv ATCC 27294 assessed as reduction in bacterial growth after 28 days by serial dilution method; format: functional; conditions: H37Rv ATCC 27294, 672 h, time 28 day; procedure, shortened: as §6
[17] = Cytotoxicity against mouse bone marrow derived macrophages assessed as reduction in cell viability incubated for 48 hrs by MTT assay; format: toxicity, cell-based, Macrophage
Procedure, shortened: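 Murine bone marrow-derived macrophages exposed for 48 h, viability by MTT. Highest concentration tested 100 µM. IC50 taken from dose-response curves.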

SMILES	Activity [1]	Activity [2]	Activity [3]	Stability [4]	Stability [5]	Activity [6]	selectivity ratio [7]	Stability [8]	pIC50 [9]	pIC50 [10]	selectivity ratio [11]	MIC [12] [µM]	MIC [13] [µM]	selectivity ratio [14]	Retention_time [15] [min]	MIC [16] [µM]	IC50 at 48 h [17] [µM]
C/C(=N\OCC(=O)NCC(=O)N[C@@H](Cc1ccccc1)C(=O)N[C@@H](CC(C)C)C(=O)NCC(=O)N[C@H](C(=O)N[C@@H](CCCCN)C(=O)N1CCC[C@@H]1C(=O)N[C@H](CCCCN)C(=O)NCC(=O)N[C@@H](C(=O)N[C@H](CCCCN)C(=O)N1CCC[C@H]1C(=O)N[C@H](CCCCN)C(=O)NCC(=O)N[C@@H](C(=O)N[C@@H](CCCCN)C(=O)N1CCC[C@@H]1C(=O)N[C@H](CCCCN)C(=O)NCC(=O)N[C@@H](C(=O)N[C@H](CCCCN)C(=O)N1CCC[C@H]1C(=O)N[C@H](CCCCN)C(=O)NCC(N)=O)[C@H](C)O)[C@H](C)O)[C@H](C)O)[C@@H](C)O)c1ccc(NC(=O)c2cc(Br)ccc2O)cc1	Active	Active	inactive	Stable	Stable	Active											
CCCCCCCCCCCCCCCC(=O)NCCCC[C@H](NC(=O)[C@@H]1CCCN1C(=O)[C@H](CCCCN)NC(=O)[C@@H](NC(=O)CO/N=C(\C)c1ccc(NC(=O)c2cc(Br)ccc2O)cc1)[C@@H](C)O)C(=O)NCC(N)=O ({Benzoyl(5-Br-2-OH)}-[X1]TKPK(Palmitoyl)G-NH2)	Active	Active	Active			Active	0.3	Unstable	4.27	4.63	0.1	173 (≈ 200 µg/mL)	173 (≈ 200 µg/mL)				
CCCCCCCCCCCCCCCC(=O)NCCCC[C@H](NC(=O)[C@@H]1CCCN1C(=O)[C@H](CCCCN)NC(=O)[C@@H](NC(=O)CO/N=C(\C)c1ccc(NC(=O)c2cc(Br)ccc2O)cc1)[C@@H](C)O)C(=O)NCC(=O)N[C@H](C(=O)N[C@@H](CCCCN)C(=O)N1CCC[C@H]1C(=O)N[C@@H](CCCCN)C(=O)NCC(=O)N[C@H](C(=O)N[C@@H](CCCCN)C(=O)N1CCC[C@H]1C(=O)N[C@@H](CCCCN)C(=O)NCC(=O)N[C@H](C(=O)N[C@@H](CCCCN)C(=O)N1CCC[C@H]1C(=O)N[C@@H](CCCCN)C(=O)NCC(N)=O)[C@@H](C)O)[C@@H](C)O)[C@@H](C)O ({Benzoyl(5-Br-2-OH)}-[X1]TKPK(Palmitoyl)GTKPKGTKPKGTKPKG-NH2)	Active	Active	Active			Active	0.2	Unstable	4.78	4.42	0.4		74.3 (≈ 200 µg/mL)	0.2	18.4	92.9 (≈ 250 µg/mL)	20.4
CCCCCCCCCC(=O)NCCCC[C@H](NC(=O)[C@@H]1CCCN1C(=O)[C@H](CCCCN)NC(=O)[C@@H](NC(=O)CO/N=C(\C)c1ccc(NC(=O)c2cc(Br)ccc2O)cc1)[C@@H](C)O)C(=O)NCC(N)=O ({Benzoyl(5-Br-2-OH)}-[X1]TKPK(Decanoyl)G-NH2)	Active	Active	Active			Active	0.4	Unstable	4.14	4.25	0.3	186 (≈ 200 µg/mL)	186 (≈ 200 µg/mL)				
CCCCCCCCCCCCCCCC(=O)NCCCC[C@H](NC(=O)[C@@H]1CCCN1C(=O)[C@H](CCCCN)NC(=O)[C@@H](NC(=O)CNC(=O)[C@H](CCCCN)NC(=O)[C@@H]1CCCN1C(=O)[C@H](CCCCN)NC(=O)[C@@H](NC(=O)CNC(=O)[C@H](CCCCN)NC(=O)[C@@H]1CCCN1C(=O)[C@H](CCCCN)NC(=O)[C@@H](NC(=O)CO/N=C(\C)c1ccc(NC(=O)c2cc(Br)ccc2O)cc1)[C@@H](C)O)[C@@H](C)O)[C@@H](C)O)C(=O)NCC(=O)N[C@H](C(=O)N[C@@H](CCCCN)C(=O)N1CCC[C@H]1C(=O)N[C@@H](CCCCN)C(=O)NCC(N)=O)[C@@H](C)O ({Benzoyl(5-Br-2-OH)}-[X1]TKPKGTKPKGTKPK(Palmitoyl)GTKPKG-NH2)	Active	Active	Active			Active	0.3	Unstable	4.68	4.39	0.5	74.3 (≈ 200 µg/mL)	74.3 (≈ 200 µg/mL)		17.3		
C/C(=N\OCC(=O)N[C@H](C(=O)N[C@@H](CCCCN)C(=O)N1CCC[C@H]1C(=O)N[C@@H](CCCCN)C(=O)NCC(N)=O)[C@@H](C)O)c1ccc(NC(=O)c2cc(Br)ccc2O)cc1 ({Benzoyl(5-Br-2-OH)}-[X1]TKPKG-NH2)	Active	Active	Active			Active	> 9.2	Unstable	< 3.70	< 3.70	> 9.2		174 (≈ 160 µg/mL)	4.6	15.6	21.8 (≈ 20 µg/mL)	> 100
C/C(=N\OCC(=O)NCC(=O)N[C@@H](Cc1ccccc1)C(=O)N[C@@H](CC(C)C)C(=O)NCC(=O)N[C@H](C(=O)N[C@@H](CCCCN)C(=O)N1CCC[C@H]1C(=O)N[C@@H](CCCCN)C(=O)NCC(=O)N[C@H](C(=O)N[C@@H](CCCCN)C(=O)N1CCC[C@H]1C(=O)N[C@@H](CCCCN)C(=O)NCC(=O)N[C@H](C(=O)N[C@@H](CCCCN)C(=O)N1CCC[C@H]1C(=O)N[C@@H](CCCCN)C(=O)NCC(=O)N[C@H](C(=O)N[C@@H](CCCCN)C(=O)N1CCC[C@H]1C(=O)N[C@@H](CCCCN)C(=O)NCC(N)=O)[C@@H](C)O)[C@@H](C)O)[C@@H](C)O)[C@@H](C)O)c1ccc(NC(=O)c2cc(Br)ccc2O)cc1							0.6	Unstable	4.06	3.95	0.8			0.7	15.7		92.1
CC(=O)c1ccc(NC(=O)c2cc(Br)ccc2O)cc1		Active				Active	2.5		4.73	4.80	2.1		59.8 (≈ 20 µg/mL)	10.2		7.5 (≈ 2.51 µg/mL)	76.5
